Assay results: ChEMBL document CHEMBL1121372, “Synthesis and antihypertensive activity of 5-amino-2-pyridinecarboxylic acid derivatives” (1980)
Activity calls are given as the source filed them. No cut-off for these calls is given here.

Legend:
[1] = system: Rattus norvegicus; experiment: Antihypertensive effect in spontaneously hypertensive rat (SHR), expressed as fall in blood pressure (BP) at 50 mg/kg dose given orally; assay type: functional; settings: route oral
Method in brief: (§1)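 Male SHR, about 16 weeks old, with systolic pressure above 150 mmHg, held in restraint cages. Tail-cuff occlusion was raised to 250 mmHg and then lowered, after 1 h acclimation and at least 3 baseline readings. Dosing was by daily gavage in 3% cornstarch/5% PEG-400/Tween 80 for 2 or 4 days, with 4–6 rats per drug. Readings at 1, 2, 3 and 24 h; peak fall reported.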

[2] = system: Rattus norvegicus; experiment: The compound was tested for antihypertensive effect in spontaneously hypertensive rat (SHR), expressed as fall in blood pressure (BP) at 100 mg/kg dose given orally; Inactive; assay type: functional, organism-based; parameters: dose 100 mg/kg; method in brief: as §1
[3] = system: Rattus norvegicus; experiment: The compound was tested for antihypertensive effect in spontaneously hypertensive rat (SHR), expressed as fall in blood pressure (BP) at 100 mg/kg dose given orally; assay type: functional; settings: route oral; method in brief: as §1
[4] = system: Canis familiaris; experiment: Antihypertensive activity in unanesthetized renal hypertensive dogs measured as mean Blood Pressure at 100 mg per kg dose after peroral administration on day1; assay type: functional, Canis lupus familiaris; parameters: unit not given beside the values; settings: route oral
Method in brief: (§2)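 Renal hypertensive dogs, unanesthetized. Test compound given orally once daily as a solid in a gelatin capsule. Blood pressure was taken at 1.5, 3, 6 and 24 h after each daily dose. Activity is the maximum change in mean blood pressure or heart rate over each daily session. Values are mean ± SE, with significance marked at p < 0.05.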

[5] = system: Canis familiaris; experiment: Antihypertensive activity in unanesthetized renal hypertensive dogs measured as Heart Rate (HR) (beats/min) at 100 mg per kg dose after peroral administration on day1; assay type: functional, Canis lupus familiaris; settings: route oral; method in brief: as §2
[6] = system: Canis familiaris; experiment: Antihypertensive activity in unanesthetized renal hypertensive dogs measured as Heart Rate (HR) (beats/min) at 100 mg per kg dose after peroral administration on day 3; assay type: functional, Canis lupus familiaris; settings: route oral; method in brief: as §2
[7] = system: Canis familiaris; experiment: Antihypertensive activity in unanesthetized renal hypertensive dogs measured as Heart Rate (HR) (beats/min) at 100 mg per kg dose after peroral administration on day 2; assay type: functional, Canis lupus familiaris; settings: route oral; method in brief: as §2
[8] = system: Canis familiaris; experiment: Antihypertensive activity in unanesthetized renal hypertensive dogs measured as mean Blood Pressure at 100 mg per kg dose after peroral administration on day 4 (p<0.05); assay type: functional, Canis lupus familiaris; settings: route oral; method in brief: as §2
[9] = system: Canis familiaris; experiment: Antihypertensive activity in unanesthetized renal hypertensive dogs measured as HeartHeart Rate (HR) (beats/min) at 100 mg per kg dose after peroral administration on day 4 ((p<0.05); assay type: functional, Canis lupus familiaris, Heart; settings: route oral; method in brief: as §2
[10] = system: Canis familiaris; experiment: Antihypertensive activity in unanesthetized renal hypertensive dogs measured as mean Blood Pressure at 100 mg per kg dose after peroral administration on day 2; assay type: functional, Canis lupus familiaris; settings: route oral; method in brief: as §2
[11] = system: Canis familiaris; experiment: Antihypertensive activity in unanesthetized renal hypertensive dogs measured as mean Blood Pressure at 100 mg per kg dose after peroral administration on day 3 (p<0.05); assay type: functional, Canis lupus familiaris; settings: route oral; method in brief: as §2
[12] = system: Rattus norvegicus; experiment: The compound was tested for antihypertensive effect in spontaneously hypertensive rat (SHR), expressed as fall in blood pressure (BP) at 25 mg/kg dose given orally; assay type: functional; settings: route oral; method in brief: as §1
[13] = system: Canis familiaris; experiment: Antihypertensive activity in unanesthetized renal hypertensive dogs measured as mean Blood Pressure at 100 mg per kg dose after peroral administration on day 2 (p<0.05); assay type: functional, Canis lupus familiaris; settings: route oral; method in brief: as §2
[14] = system: Canis familiaris; experiment: Antihypertensive activity in unanesthetized renal hypertensive dogs measured as Heart Rate (HR) (beats/min) at 100 mg per kg dose after peroral administration on day 4; assay type: functional, Canis lupus familiaris; settings: route oral; method in brief: as §2
[15] = system: Canis familiaris; experiment: Antihypertensive activity in unanesthetized renal hypertensive dogs measured as Heart Rate (HR) (beats/min) at 100 mg per kg dose after peroral administration on day 2 (p<0.05); assay type: functional, Canis lupus familiaris; settings: route oral; method in brief: as §2
[16] = system: Canis familiaris; experiment: Antihypertensive activity in unanesthetized renal hypertensive dogs measured as mean Blood Pressure at 100 mg per kg dose after peroral administration on day 4 ((p<0.05); assay type: functional, Canis lupus familiaris; settings: route oral; method in brief: as §2
[17] = system: Canis familiaris; experiment: Antihypertensive activity in unanesthetized renal hypertensive dogs measured as mean Blood Pressure at 100 mg per kg dose after peroral administration on day 3; assay type: functional, Canis lupus familiaris; settings: route oral; method in brief: as §2
[18] = system: Canis familiaris; experiment: Antihypertensive activity in unanesthetized renal hypertensive dogs measured as mean Blood Pressure at 100 mg per kg dose after peroral administration on day 2((p<0.05); assay type: functional, Canis lupus familiaris; settings: route oral; method in brief: as §2

COc1cccc(CNc2ccc(C(=O)O)nc2)c1
BP [1]: >20 mmHg

O=Cc1ccc(NCc2cccc(Cl)c2)cn1
BP [1]: >20 mmHg

O=C(O)c1ccc(NS(=O)(=O)c2ccc(Cl)cc2)cn1
BP [2]: inactive

Cc1nc(C(=O)O)ccc1N(C)Cc1cccc(Cl)c1
BP [3]: >20 mmHg

O=C(O)c1ccc(NCc2cccc(F)c2)cn1
BP [1]: >60 mmHg | MBP [4]: -30 | Maximum change in heart rate [5]: 35 | HR [6]: 51 | HR [7]: 78 | MBP [8]: -51 | HR [9]: 44 | MBP [10]: -46 | MBP [11]: -56

O/N=C/c1ccc(NCc2ccc(F)cc2)cn1
BP [1]: <20 mmHg

CN(Cc1cccc(F)c1)c1ccc(C(=O)O)nc1
BP [1]: >20 mmHg

O=C(O)c1ccc(NCc2ccccn2)cn1
BP [1]: >20 mmHg

CN(Cc1cccc(Cl)c1)c1ccc(C(N)=O)nc1
BP [12]: <20 mmHg

Cc1cccc(CNc2ccc(C(=O)O)nc2)c1
BP [1]: >20 mmHg

CN(Cc1cccc(Cl)c1)c1ccc(C(=O)O)nc1
BP [1]: >80 mmHg | MBP [4]: -21 | BP [12]: >40 mmHg | BP [3]: >80 mmHg | MBP [10]: -25

CN(Cc1cccc(Br)c1)c1ccc(C(=O)O)nc1
BP [1]: >40 mmHg

OCc1ccc(NCc2cccc(Cl)c2)cn1
BP [1]: > 40 mmHg

CC(Nc1ccc(C(=O)O)nc1)c1ccccc1 (centres undefined)
BP [1]: >80 mmHg

COc1cc(CNc2ccc(C(=O)O)nc2)cc(OC)c1OC
BP [1]: <20 mmHg

CN(Cc1ccc(Cl)c(Cl)c1)c1ccc(C(=O)O)nc1
BP [1]: >60 mmHg

CCCCS(=O)(=O)Nc1ccc(C(=O)O)nc1
BP [2]: inactive

O=C(O)c1ccc(NCc2cc(Cl)cc(Cl)c2)cn1
BP [1]: >60 mmHg

O=C(O)c1ccc(NCc2cccnc2)cn1
BP [3]: <20 mmHg

O=C(O)c1ccc(NCc2ccc(F)cc2)c[n+]1[O-]
BP [1]: >20 mmHg

O=Cc1ccc(NCc2ccc(F)cc2)cn1
BP [1]: >80 mmHg

O=C(O)c1ccc(NCCCc2ccccc2)cn1
BP [3]: >40 mmHg

O=C(O)c1ccc(NCc2ccc(C(F)(F)F)cc2)cn1
BP [1]: >40 mmHg

COC(=O)c1ccc(NCc2ccc(F)cc2)cn1
BP [1]: >60 mmHg

CCOC(=O)Nc1ccc(C(=O)OC)nc1
BP [2]: inactive

NC(=O)c1ccc(NCc2ccc(F)cc2)cn1
BP [1]: >40 mmHg

CN(Cc1ccccc1)c1ccc(C(=O)O)nc1
BP [1]: >40 mmHg

O=C(O)c1ccc(NCc2ccc(F)cc2)cn1
BP [1]: > 60 mmHg | MBP [4]: -69 | Maximum change in heart rate [5]: 37 | BP [12]: >60 mmHg | HR [6]: 52 | MBP [13]: -41 | HR [14]: 41 | MBP [11]: -49 | HR [15]: 60 | MBP [16]: -48

O=C(O)c1ccc(NCc2cccc(Br)c2)cn1
BP [1]: >20 mmHg

O=C(O)c1ccc(NCc2cccc(Cl)c2)cn1
MBP [4]: -15 | MBP [17]: -4 | Maximum change in heart rate [5]: 16 | MBP [18]: -9 | HR [6]: 11 | HR [7]: 11 | BP [3]: >60 mmHg

CN(Cc1cccc(Cl)c1)c1ccc(CO)nc1
BP [1]: >40 mmHg

COC(=O)c1ccc(N(C)Cc2cccc(Cl)c2)cn1
BP [1]: >20 mmHg
